In PMC9536290 (Clinical Infectious Diseases: An Official Publication of …, 2022):
Values joined by “and” are separate entries in the source; they are usually repeats but may differ in a detail not shown here. Equal values may be shown once.

How the values were obtained:
[1] = observed in other studies; cited from earlier work
[2] = tested on: triple-mutant polymorph (R361K/V362I/L363M); conditions: cited from earlier work
[3] = Phase IIa monotherapy study: plasma pharmacokinetics; format: in vivo, HIV-1–positive, treatment-naive adults; conditions: for Accumulation ratio AUC0-τ, geometric mean (% CVb) / Accumulation ratio Cmax, geometric mean (% CVb) / Accumulation ratio Cτ, geometric mean (% CVb): steady state vs day 1; for Tmax / AUC(0-t): human
Method in brief: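 Oral doses were given once daily with food: part 1 for 10 days, part 2 for 7 days. Plasma drug was measured by LC-MS/MS (range 3.00–1000 ng/mL). Noncompartmental parameters were AUC0-24, Cmax and tmax on day 1, and AUC0-τ, Cmax and Cτ at steady state (day 8, 9 or 10 in part 1; day 7 in part 2). Accumulation ratios were steady state vs day 1, and dose proportionality used a power model. Participants vomiting within 1× tmax were excluded.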

HIV-1 = experiment: Phase IIa monotherapy study: antiviral effect; format: in vivo, HIV-1–positive, treatment-naive adults; conditions: for Plasma HIV-1 RNA change from baseline to nadir, mean (SD): n = 6; for Modeled plasma HIV-1 RNA maximum change (nadir), least squares mean (90% CI): mixed-effects model
Method in brief: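 Randomized, double-blind, placebo-controlled oral monotherapy, once daily after a moderate-fat meal (≥400 calories, ≥120 from fat) taken 30 minutes before dosing. Part 1: 10 or 200 mg for 10 days. Part 2: 40–140 mg for 7 days, then combination ART from day 8. Plasma HIV-1 RNA endpoints were maximum change and change to day 11 (part 1) or day 8 (part 2). Maximum change was fitted by a mixed-effects linear model; dose–response by an Emax model pooling both parts (ED50).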

[4] = 10 mg once daily, part 1 (10 days)
[5] = 40 mg once daily, part 2 (7 days)
[6] = 80 mg once daily, part 2 (7 days)
[7] = 140 mg once daily, part 2 (7 days)
[8] = 200 mg once daily, part 1 (10 days)

Structure (SMILES): C=C(C)[C@@H]1CC[C@]2(NCCN3CCS(=O)(=O)CC3)CC[C@]3(C)[C@H](CC[C@@H]4[C@@]5(C)CC=C(C6=CC[C@@](CF)(C(=O)O)CC6)C(C)(C)[C@@H]5CC[C@]43C)[C@@H]12 [GSK’254]
- Terminal phase half-life [1]: ~ 24 hours
- EC90 ([2]; read-out: 3× protein-binding adjusted 90% effective concentration (3× PBA EC90)): 150 nM
- EC50 ([2]; read-out: Half maximal effective concentration (EC50)): 3 nM
- 3× protein-binding adjusted 90% effective concentration (3× PBA EC90) ([2]; target trough concentration): 0.11 µg/mL
- Accumulation ratio AUC0-τ, geometric mean (% CVb) ([3]; 10 mg once daily): 1.54 (24.5)
- Accumulation ratio Cmax, geometric mean (% CVb) ([3]; 10 mg once daily): 0.93 (171.7)
- Accumulation ratio Cτ, geometric mean (% CVb) ([3]; 10 mg once daily): 1.48 (22.2)
- Accumulation ratio AUC0-τ, geometric mean (% CVb) ([3]; 40 mg once daily): 2.29 (11.2)
- Accumulation ratio Cmax, geometric mean (% CVb) ([3]; 40 mg once daily): 2.03 (24.4)
- Accumulation ratio Cτ, geometric mean (% CVb) ([3]; 40 mg once daily): 2.30 (6.4)
- Accumulation ratio AUC0-τ, geometric mean (% CVb) ([3]; 80 mg once daily): 1.93 (18.6)
- Accumulation ratio Cmax, geometric mean (% CVb) ([3]; 80 mg once daily): 1.73 (17.6)
- Accumulation ratio Cτ, geometric mean (% CVb) ([3]; 80 mg once daily): 1.94 (20.8)
- Accumulation ratio Cmax, geometric mean (% CVb) ([3]; 140 mg once daily): 2.02 (37.5)
- Accumulation ratio Cτ, geometric mean (% CVb) ([3]; 140 mg once daily): 1.90 (16.0)
- Accumulation ratio AUC0-τ, geometric mean (% CVb) ([3]; 200 mg once daily): 2.25 (72.1)
- Accumulation ratio Cmax, geometric mean (% CVb) ([3]; 200 mg once daily): 1.98 (69.4)
- Accumulation ratio Cτ, geometric mean (% CVb) ([3]; 200 mg once daily): 1.98 (61.2)
- Dose proportionality of plasma PK ([3]; 10-200 mg): generally dose proportional to 140 mg but non-proportional between 140 and 200 mg
- Tmax ([3]; plasma, oral, Median tmax across all doses, steady state, 10-200 mg): 4.02 to 5.48 h
- AUC(0-t) ([3]; plasma, po, 10 mg): 700 ng·h/mL
- AUC(0-t) ([3]; plasma, po, 40 mg): 3250 ng·h/mL
- AUC(0-t) ([3]; plasma, po, 80 mg): 6120 ng·h/mL
- AUC(0-t) ([3]; plasma, po, 140 mg): 14000 ng·h/mL
- Tmax ([3]; plasma, po, 140 mg, tmax, median (range), repeat dose 140 mg once daily, day 7 (part 2), plasma, n = 6): 4.08 h
- AUC(0-t) ([3]; plasma, po, 200 mg): 12400 ng·h/mL
- Tmax ([3]; plasma, po, 200 mg, tmax, median (range), repeat dose 200 mg once daily, Day 8, 9, or 10 (part 1), plasma, n = 6): 5.48 h
- Dose proportionality power model estimated slope (90% CI) for Cτ ([3]; repeat administration, steady state): 1.14 (90% CI: 1.02–1.26)
- CL/F (apparent oral clearance), geometric mean (% CVb) ([3]; repeat dose 40 mg once daily, day 7 (part 2), n = 6): 5360 (26.8) mL/h
- CL/F (apparent oral clearance), geometric mean (% CVb) ([3]; repeat dose 80 mg once daily, day 7 (part 2), n = 6): 6765 (26.7) mL/h
- CL/F (apparent oral clearance), geometric mean (% CVb) ([3]; repeat dose 140 mg once daily, day 7 (part 2), n = 6): 4779 (27.9) mL/h
- CL/F (apparent oral clearance), geometric mean (% CVb) ([3]; repeat dose 200 mg once daily, Day 8, 9, or 10 (part 1), n = 6): 7159 (18.4) mL/h
- AUC0-τ, geometric mean (% CVb) ([3]; repeat dose 200 mg once daily, Day 8, 9, or 10 (part 1), plasma, n = 6): 27.90 (18.4) µg∗h/mL
- Mean trough concentration relative to target trough concentration ([3]; ≥40-mg groups (all dose groups except 10 mg)): > 110 ng/mL
- Maximum change in HIV-1 RNA (HIV-1; 10 mg once daily, 10 days): −0.4 log10
- Plasma HIV-1 RNA change from baseline to nadir, mean (SD) (HIV-1; [4]): −0.36 (0.25) log10 copies/mL
- Modeled plasma HIV-1 RNA maximum change (nadir), least squares mean (90% CI) (HIV-1; [4]): −0.34 (−.67 to −.00) log10 copies/mL
- Plasma HIV-1 RNA change from baseline to primary endpoint, mean (SD) (HIV-1; 10 mg once daily, part 1, Day 11, n = 6): −0.22 (0.31) log10 copies/mL
- Maximum change in HIV-1 RNA (HIV-1; 40 mg once daily, 7 days): −1.2 log10
- Plasma HIV-1 RNA change from baseline to nadir, mean (SD) (HIV-1; [5]): −1.18 (0.44) log10 copies/mL
- Modeled plasma HIV-1 RNA maximum change (nadir), least squares mean (90% CI) (HIV-1; [5]): −1.05 (−1.29 to −.82) log10 copies/mL
- Plasma HIV-1 RNA change from baseline to primary endpoint, mean (SD) (HIV-1; 40 mg once daily, part 2, Day 8, n = 6): −1.18 (0.44) log10 copies/mL
- Maximum change in HIV-1 RNA (HIV-1; 80 mg once daily, 7 days): −1.0 log10
- Plasma HIV-1 RNA change from baseline to nadir, mean (SD) (HIV-1; [6]): −1.02 (0.33) log10 copies/mL
- Modeled plasma HIV-1 RNA maximum change (nadir), least squares mean (90% CI) (HIV-1; [6]): −0.94 (−1.16 to −.72) log10 copies/mL
- Plasma HIV-1 RNA change from baseline to primary endpoint, mean (SD) (HIV-1; 80 mg once daily, part 2, Day 8, n = 6): −1.02 (0.33) log10 copies/mL
- Maximum change in HIV-1 RNA (HIV-1; 140 mg once daily, 7 days): −1.5 log10
- Plasma HIV-1 RNA change from baseline to nadir, mean (SD) (HIV-1; [7]): −1.49 (0.27) log10 copies/mL
- Modeled plasma HIV-1 RNA maximum change (nadir), least squares mean (90% CI) (HIV-1; [7]): −1.49 (−1.70 to − 1.28) log10 copies/mL
- Plasma HIV-1 RNA change from baseline to primary endpoint, mean (SD) (HIV-1; 140 mg once daily, part 2, Day 8, n = 6): −1.45 (0.24) log10 copies/mL
- Maximum change in HIV-1 RNA (HIV-1; 200 mg once daily, 10 days): −2.0 log10
- Plasma HIV-1 RNA change from baseline to nadir, mean (SD) (HIV-1; [8]): −2.01 (0.33) log10 copies/mL
- Modeled plasma HIV-1 RNA maximum change (nadir), least squares mean (90% CI) (HIV-1; [8]): −1.93 (−2.24 to −1.62) log10 copies/mL
- Plasma HIV-1 RNA change from baseline to primary endpoint, mean (SD) (HIV-1; 200 mg once daily, part 1, Day 11, n = 6): −1.96 (0.34) log10 copies/mL
- Maximum mean decline from baseline in HIV-1 RNA (HIV-1; 10-mg dose): 0.36 log10
- Participants with >1.5-log10 decline in HIV-1 RNA from baseline at Day 8 (HIV-1; 40-mg group (n = 6)): 1 participants
- Maximum mean decline in HIV-1 RNA (HIV-1; 140-mg group): 1.5 log10
- Participants with >1.5-log10 decline in HIV-1 RNA from baseline at Day 8 (HIV-1; 140-mg group (n = 6)): 3 participants
- Maximum mean decline in HIV-1 RNA (HIV-1; 200-mg group): 2.0 log10
- Decline from baseline in HIV-1 RNA at day 11 in all participants (HIV-1; 200-mg group, day 11): > 1.5 log10
- Half maximal effective dose (ED50) (HIV-1; Emax nonlinear model, maximum change in HIV-1 RNA to day 8 vs dose, once daily): 42.67 mg and 42.7 mg and ~ 43 mg
- Decline in HIV-1 RNA (HIV-1; doses ≥40 mg, regardless of dosing duration): ≥ 1 log10
- Potency as an antiviral (maximum change in HIV-1 RNA) (HIV-1; monotherapy): 2 log10
- Median time to nadir in HIV-1 RNA (HIV-1; part 1 (10 days dosing)): 11.5 days
- Median time to nadir in HIV-1 RNA (HIV-1; part 2 (7 days dosing)): 8.0 days
